ChEMBL document CHEMBL4396917, “Synthesis and biological evaluation of novel benzylidene-succinimide derivatives as noncytotoxic antiangiogenic inhibitors with anticolorectal cancer activity in vivo” (Eur J Med Chem, 2019)
Activity calls are given as the source filed them. No cut-off for these calls is given here.

Columns and labels:
[1] = system: Chorioallantoic membrane; assay: Antiangiogenic activity in Leghorn chicken fertilized egg chorioallantoic membrane at 10 nM/egg measured after 48 hrs by CAM assay; type: functional, tissue-based; conditions: Gallus gallus
Outline: (§1)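 Fertile Leghorn eggs incubated at 37.8°C, 40% humidity; window opened on day 7; compound, sunitinib or 0.9% NaCl mixed with DMSO applied on filter paper onto CAM; 48 h incubation, methanol fixation, photography; nascent vessels counted.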

[2] = system: Chorioallantoic membrane; assay: Antiangiogenic activity in Leghorn chicken fertilized egg chorioallantoic membrane assessed as impaired neovascularization with absence of vascular networks at 10 nM/egg measured after 48 hrs by CAM assay; type: functional, tissue-based; conditions: Gallus gallus; outline: as §1
[3] = system: HUVEC; assay: Antimigratory activity in HUVEC assessed as reduction in VEGF-induced cell migration at 2.5 uM measured after 6 hrs by wound healing assay relative to control; type: functional; conditions: Homo sapiens
Outline: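 Confluent HUVECs starved 12 h in M200 with 2% FBS, scratched with pipette tip; fresh M200 with 25 ng/mL VEGF plus vehicle, 2.5 μM sunitinib or compound (1, 2.5 μM); wound imaged at 0, 6, 12 and 24 h by inverted microscopy.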

[4] = system: HUVEC; assay: Antiinvasive activity in HUVEC assessed as inhibition of VEGF-induced cell invasion after 6 hrs by crystal violet staining based transwell assay; type: functional; conditions: Homo sapiens
Outline: (§2)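 Transwell: 1×10⁴ HUVECs in serum-free M200 in top chamber with vehicle or compound; bottom chamber M200 with 10% FBS; 6 h at 37°C; cells on membrane underside fixed in 4% paraformaldehyde, stained 0.1% crystal violet, imaged and counted.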

[5] = system: HUVEC; assay: Antiinvasive activity in HUVEC assessed as inhibition of VEGF-induced cell invasion at 10 uM after 6 hrs by crystal violet staining based transwell assay relative to control; type: functional; conditions: Homo sapiens; outline: as §2
[6] = system: HUVEC; assay: Antiinvasive activity in HUVEC assessed as inhibition of VEGF-induced cell invasion at 20 uM after 6 hrs by crystal violet staining based transwell assay relative to control; type: functional; conditions: Homo sapiens; outline: as §2
[7] = system: HUVEC; assay: Antiangiogenic activity in HUVEC assessed as inhibition of VEGF-induced capillary like tube formation at 1 uM preincubated with VEGF for 20 mins followed by compound addition measured after 6 hrs by matrigel based tube formation assay relative to control; type: functional; conditions: Homo sapiens
Outline: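 Matrigel (100 μL) set 1 h at 37°C; 2×10⁴ HUVECs in M200 with 10% FBS added per well plus 10 ng/mL VEGF; compound added after 20 min; incubated 6 h at 37°C, then capillary-like structures photographed.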

[8] = system: Aorta; assay: Inhibition of VEGF-induced capillary sprouting in Sprague-Dawley rat aortic ring at 20 uM treated for every 3 days for 7 days measured on day 7 by inverted microscopy relative to control; type: functional
Outline: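 Aortas from anesthetized Sprague-Dawley rats cut into 1-mm rings and embedded in Matrigel for 1 h at 37°C. Rings starved 1 day, then cultured in opti-MEM with 2.5% FBS and 30 ng/mL VEGF plus compound. Treatment renewed every 3 days for 7 days. Sprouting imaged on day 7 by inverted microscopy.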

[9] = system: HUVEC; assay: Induction of apoptosis in VEGF-stimulated HUVEC assessed as necrotic cells at 1 uM after 24 hrs by Annexin V-FITC/propidium iodide staining based flow cytometric analysis (reference value: 12.1%); type: cell-based; conditions: human
Outline: (§3)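 HUVECs plated at 5×10^5 per well and treated 24 h with 1, 5, 10 or 20 μM. Detached and adherent cells were pooled, washed in ice-cold PBS and resuspended in fresh medium. 1×10^5 cells were stained with annexin-V-FITC in annexin-V buffer for 20 min in the dark, then PI (50 μg/mL) was added. Read-out by flow cytometry.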

[10] = system: HUVEC; assay: Induction of apoptosis in VEGF-stimulated HUVEC assessed as necrotic cells at 5 uM after 24 hrs by Annexin V-FITC/propidium iodide staining based flow cytometric analysis (reference value: 12.1%); type: cell-based; conditions: human; outline: as §3
[11] = system: HUVEC; assay: Induction of apoptosis in VEGF-stimulated HUVEC assessed as early apoptotic cells at 10 uM after 24 hrs by Annexin V-FITC/propidium iodide staining based flow cytometric analysis (reference value: 7%); type: cell-based; conditions: human; outline: as §3
[12] = system: HUVEC; assay: Effect on total STAT3 expression in VEGF-induced HUVEC at 1 to 20 uM pre-incubated for 2 hrs followed by VEGF stimulation and measured after 15 mins by Western blot analysis; type: ADME, cell-based; conditions: human, 0.25 h
Outline: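 HUVECs serum-starved overnight, pretreated with compound (methods: 1, 2.5, 5, 10 μM for 2 h; legend: 1, 5, 10, 20 μM for 1.5 h), then VEGF 50 ng/mL (methods: VEGF165, 15 min; legend: 30 min); lysates equalized by Bradford, ~20 μg protein resolved on gradient SDS-PAGE, immunoblotted, ECL detection.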

[13] = system: HT-29; assay: Downregulation of HIF1-alpha mRNA expression in human HT-29 cells after 24 hrs by RT-qPCR assay; type: functional, cell-based
Outline: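 HT29 cells treated with 1, 5, 10 or 20 μM for 24 h; total RNA extracted with TRIzol; SYBR Green qPCR, 40 cycles of 5 s at 95°C and 60 s at 60°C in 20-μL reactions.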

[14] = target: Vascular endothelial growth factor receptor 2 (Homo sapiens) (UniProt P35968); assay: Inhibition of VEGFR2 (unknown origin) at 10 uM using myelin basic protein as substrate in presence of [gamma-33P]-ATP by scintillation counting analysis relative to control
Vascular endothelial growth factor receptor 2 (Homo sapiens), sequence (P35968 whole entry): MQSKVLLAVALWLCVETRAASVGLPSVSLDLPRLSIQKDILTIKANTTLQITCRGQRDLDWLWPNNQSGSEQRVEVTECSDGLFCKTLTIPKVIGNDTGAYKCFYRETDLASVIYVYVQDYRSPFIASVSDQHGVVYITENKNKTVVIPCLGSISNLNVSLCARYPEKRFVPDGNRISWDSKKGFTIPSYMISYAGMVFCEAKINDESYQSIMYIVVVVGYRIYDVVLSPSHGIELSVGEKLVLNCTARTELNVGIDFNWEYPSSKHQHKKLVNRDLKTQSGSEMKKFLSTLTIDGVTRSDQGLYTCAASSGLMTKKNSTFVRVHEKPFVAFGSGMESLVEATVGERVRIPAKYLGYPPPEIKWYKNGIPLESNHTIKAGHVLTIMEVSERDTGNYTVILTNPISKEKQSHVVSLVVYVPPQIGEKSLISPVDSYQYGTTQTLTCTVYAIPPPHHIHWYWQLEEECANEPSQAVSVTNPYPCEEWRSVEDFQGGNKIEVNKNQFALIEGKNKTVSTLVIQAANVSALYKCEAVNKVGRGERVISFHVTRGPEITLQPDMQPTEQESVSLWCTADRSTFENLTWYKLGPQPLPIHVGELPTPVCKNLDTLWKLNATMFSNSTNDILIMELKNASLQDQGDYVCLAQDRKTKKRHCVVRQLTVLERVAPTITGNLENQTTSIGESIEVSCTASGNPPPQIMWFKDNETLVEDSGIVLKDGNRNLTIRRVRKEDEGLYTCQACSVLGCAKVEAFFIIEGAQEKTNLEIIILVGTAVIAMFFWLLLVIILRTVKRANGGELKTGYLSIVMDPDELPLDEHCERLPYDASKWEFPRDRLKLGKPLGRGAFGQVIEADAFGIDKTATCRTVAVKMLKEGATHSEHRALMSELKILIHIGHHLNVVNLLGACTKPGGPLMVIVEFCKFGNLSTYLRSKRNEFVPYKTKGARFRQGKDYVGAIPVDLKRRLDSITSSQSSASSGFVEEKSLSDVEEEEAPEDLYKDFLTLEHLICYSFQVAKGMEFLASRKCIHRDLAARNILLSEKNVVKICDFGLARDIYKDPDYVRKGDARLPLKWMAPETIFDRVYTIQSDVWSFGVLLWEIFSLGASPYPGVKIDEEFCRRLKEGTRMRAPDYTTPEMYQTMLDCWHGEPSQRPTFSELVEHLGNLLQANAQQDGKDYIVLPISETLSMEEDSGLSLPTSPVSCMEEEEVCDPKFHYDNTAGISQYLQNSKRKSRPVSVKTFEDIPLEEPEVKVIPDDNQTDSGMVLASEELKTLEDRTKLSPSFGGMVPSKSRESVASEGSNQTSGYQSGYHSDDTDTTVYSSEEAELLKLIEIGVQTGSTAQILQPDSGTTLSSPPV
Outline: (§4)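 Radiometric kinase panel run by a contract lab. Kinase (5–10 mU) in 25 mM Tris pH 7.5, 0.02 mM EGTA, 0.66 mg/mL myelin basic protein, magnesium acetate and [γ-33P]-ATP (about 500 cpm/pmol). Started with Mg-ATP mix, 40 min at room temperature, stopped with 3% phosphoric acid. Spotted on P30 filters, washed in 75 mM phosphoric acid and methanol, scintillation counted. Mean ± SD of three independent experiments.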

[15] = target: Ribosomal protein S6 kinase beta-1 (Homo sapiens) (UniProt P23443); assay: Inhibition of P70S6K (unknown origin) at 10 uM using myelin basic protein as substrate in presence of [gamma-33P]-ATP by scintillation counting analysis relative to control; outline: as §4
Ribosomal protein S6 kinase beta-1 (Homo sapiens), sequence (P23443 whole entry, looked up): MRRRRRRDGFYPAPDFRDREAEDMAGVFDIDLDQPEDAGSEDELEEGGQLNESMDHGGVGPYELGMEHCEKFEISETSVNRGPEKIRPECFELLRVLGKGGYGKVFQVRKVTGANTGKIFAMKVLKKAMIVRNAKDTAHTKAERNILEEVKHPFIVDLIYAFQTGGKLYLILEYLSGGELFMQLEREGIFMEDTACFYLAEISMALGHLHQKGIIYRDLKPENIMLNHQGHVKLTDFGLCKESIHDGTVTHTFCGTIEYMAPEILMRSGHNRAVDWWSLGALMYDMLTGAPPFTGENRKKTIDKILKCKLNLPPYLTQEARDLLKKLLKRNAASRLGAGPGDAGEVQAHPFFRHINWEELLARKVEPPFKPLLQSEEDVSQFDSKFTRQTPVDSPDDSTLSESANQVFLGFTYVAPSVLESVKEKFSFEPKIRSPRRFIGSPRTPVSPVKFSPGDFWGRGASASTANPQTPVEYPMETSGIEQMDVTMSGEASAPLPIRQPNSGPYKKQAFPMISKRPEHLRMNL

[16] = system: HT-29; assay: Antitumor activity against human HT-29 cells xenografted in mouse assessed as increase in apoptosis in tumor at 20 to 60 mg/kg, po administered every ither day for 3 weeks and measured at 20 days post treatment by TUNEL assay; type: functional, organism-based
[17] = system: HT-29; assay: Downregulation of MMP9 expression in human HT-29 cells after 24 hrs by immunoblot analysis; type: functional, cell-based
[18] = system: HT-29; assay: Downregulation of MMP2 expression in human HT-29 cells after 24 hrs by immunoblot analysis; type: functional, cell-based
[19] = system: HT-29; assay: Antiangiogenic activity against human HT-29 cells xenografted in mouse assessed as mean vessel density in tumour at 20 to 60 mg/kg, po administered every other day for 3 weeks measured at 20 days post-treatment; type: functional
[20] = system: HT-29; assay: Antiangiogenic activity in human HT-29 cells assessed as decrease in secreted MMP9 activity at 1 to 20 uM after 24 hrs by gelatin zymography; type: functional, cell-based
Outline: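 HT29 cells treated 1, 5, 10 or 20 μM for 24 h; supernatant run non-reducing on 10% SDS-PAGE with 2% gelatin; SDS removed with 2% Triton X-100, gel incubated 48 h at 37°C in Tris pH 7.5/NaCl/CaCl2 buffer, Coomassie stained; clear MMP-2 and MMP-9 bands quantified by densitometry.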

Activity [12]: Not Active
inhibition [14]: 95.4%
inhibition [15]: 50 to 70%
Structure (SMILES): COc1ccc(NC(=O)c2cccc(/C=C3\CC(=O)N(c4ccc(C)cc4)C3=O)c2)cc1
Activity [1]: Active
Activity [2]: Active
inhibition at 2.5 µM [3]: 30%
inhibition [4]: Dose-dependent effect
inhibition at 10 µM [5]: 50%
inhibition at 20 µM [6]: 70%
inhibition at 1 µM [7]: 30%
inhibition at 20 µM [8]: 95%
Activity [9]: 6.2%
Activity [10]: 4.8%
Activity [11]: 10.8%
inhibition [13]: Dose-dependent effect
Activity [16]: Active
inhibition [17]: Dose-dependent effect
inhibition [18]: Dose-dependent effect
Activity [19]: 5%
inhibition [20]: Active
